These results are taken from ChEMBL document CHEMBL3407390, “α2-adrenoceptor antagonists: synthesis, pharmacological evaluation, and molecular modeling investigation of pyridinoguanidine, pyridino-2-aminoimidazoline and their derivatives” (J Med Chem, 2015).

The structures appear in SMILES notation.

The target of assay [1] is T1, Adrenergic receptor alpha-2 (Homo sapiens, UniProt P08913+P18825+P18089).
T1 sequence (P08913 whole entry): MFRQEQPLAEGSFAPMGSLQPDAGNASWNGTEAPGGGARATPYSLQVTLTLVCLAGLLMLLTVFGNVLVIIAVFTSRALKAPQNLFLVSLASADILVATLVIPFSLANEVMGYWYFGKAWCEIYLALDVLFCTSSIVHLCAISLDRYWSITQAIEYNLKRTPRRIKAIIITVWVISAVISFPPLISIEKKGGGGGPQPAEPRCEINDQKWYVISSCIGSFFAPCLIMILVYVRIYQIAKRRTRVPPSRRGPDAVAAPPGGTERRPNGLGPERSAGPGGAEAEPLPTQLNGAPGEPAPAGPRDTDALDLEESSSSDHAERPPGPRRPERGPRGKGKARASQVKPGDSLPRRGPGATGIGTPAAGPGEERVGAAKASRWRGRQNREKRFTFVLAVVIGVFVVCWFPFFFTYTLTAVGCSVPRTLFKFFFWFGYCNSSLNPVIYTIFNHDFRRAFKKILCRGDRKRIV
T1 sequence (P18825 whole entry): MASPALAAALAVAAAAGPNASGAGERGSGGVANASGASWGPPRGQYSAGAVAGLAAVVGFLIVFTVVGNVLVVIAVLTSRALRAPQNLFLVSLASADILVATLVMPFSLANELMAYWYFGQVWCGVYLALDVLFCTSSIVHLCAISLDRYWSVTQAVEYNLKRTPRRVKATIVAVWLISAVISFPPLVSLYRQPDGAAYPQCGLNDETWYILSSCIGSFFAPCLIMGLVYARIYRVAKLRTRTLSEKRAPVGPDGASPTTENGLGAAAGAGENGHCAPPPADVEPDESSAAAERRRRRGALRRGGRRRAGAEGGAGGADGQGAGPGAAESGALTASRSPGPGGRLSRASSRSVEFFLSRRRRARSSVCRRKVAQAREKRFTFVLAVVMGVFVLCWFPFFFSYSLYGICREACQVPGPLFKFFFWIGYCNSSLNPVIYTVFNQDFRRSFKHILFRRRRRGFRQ
T1 sequence (P18089 whole entry): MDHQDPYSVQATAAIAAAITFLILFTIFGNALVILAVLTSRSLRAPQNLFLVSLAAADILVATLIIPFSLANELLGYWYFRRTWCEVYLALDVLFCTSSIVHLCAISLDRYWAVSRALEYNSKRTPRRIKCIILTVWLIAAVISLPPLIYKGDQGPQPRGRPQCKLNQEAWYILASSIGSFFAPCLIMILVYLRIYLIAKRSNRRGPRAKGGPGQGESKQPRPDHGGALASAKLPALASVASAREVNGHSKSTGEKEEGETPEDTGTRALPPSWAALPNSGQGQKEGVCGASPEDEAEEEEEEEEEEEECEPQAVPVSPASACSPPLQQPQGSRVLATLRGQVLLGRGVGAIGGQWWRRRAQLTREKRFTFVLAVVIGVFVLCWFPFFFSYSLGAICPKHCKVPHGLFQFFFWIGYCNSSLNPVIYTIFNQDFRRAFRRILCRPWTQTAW
The experiment in a line: Displacement of [3H]-RX-821002 from human alpha-2 adrenergic receptor in brain prefrontal cortex membrane by liquid scintillation spectrometry. Type of assay: cell membranes. The method in brief:
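Human prefrontal cortex brain membranes incubated with [3H]RX821002 (2 nM) in 50 mM Tris-HCl, pH 7.5, for 30 min at 25 °C, with competitor at 10 concentrations (10⁻¹²–10⁻³ M). Bound and free ligand separated by rapid vacuum filtration through GF/C filters, then scintillation counting. Adrenaline (10⁻⁵ M) defined nonspecific binding. Ki from one-site nonlinear regression, expressed as pKi.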
(In a radioligand displacement assay an active substance lowers the binding of a labelled ligand.)

Assay [2] addresses T1, Adrenergic receptor alpha-2. The experiment in a line: Antagonist activity at human alpha-2 adrenergic receptor in brain prefrontal cortex membrane assessed as inhibition of UK14304-induced [35S]-GTPgammaS binding by liquid scintillation spectrometry. Type of assay: functional, cell membranes. The method in brief:
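Human prefrontal cortex membranes (40 μg protein) incubated 120 min at 30 °C with shaking in 50 mM Tris-HCl pH 7.4 with 1 mM EGTA, 3 mM MgCl2, 100 mM NaCl, GDP and 0.5 nM [35S]GTPγS. Compounds at 10 concentrations (10⁻¹²–10⁻³ M) were tested against agonist UK14304. Filtration through GF/C filters, then scintillation counting. Nonspecific binding defined with 10 μM unlabeled GTPγS; nonlinear curve analysis.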

The subject of assay [3] is Rattus norvegicus. The experiment in a line: Induction of noradrenaline release from Sprague-Dawley rat in prefrontal cortex at 10 mg/kg, ip […] by microdialysis. To be noted: route intraperitoneal. Type of assay: functional.
Assay [4] concerns Rattus norvegicus. Kind of assay: Induction of noradrenaline release from Sprague-Dawley rat in prefrontal cortex at 1 to 100 uM local administration measured for every 70 mins by microdialysis. Type of assay: functional. In short, it runs like this:
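Male Sprague-Dawley rats (250–300 g), probe placed in PFC under 1.5% isoflurane; tested 18–24 h later. Probe perfused with aCSF (pH 7.4) at 1 μL/min. Compounds dissolved in aCSF were given by reverse dialysis at 1, 10, then 100 μM, each for 70 min. Dialysates collected every 35 min; NA measured by HPLC with amperometric detection. Values are % of mean basal (first 3–4 samples); three animals/group.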

For orientation: pKi means −log10 of the Ki, conventionally taken in molar units. `Cl.N=C(N)Nc1ccccn1` returned a negative logarithm of the Ki (pKi) in assay [1] of 6.19.

Consider `Cl.N=C(N)Nc1ccc(Br)cn1`, for which the negative-log Ki (pKi) in assay [1] is recorded as 5.62.

`Cl.N=C(N)Nc1ccc(Cl)cn1` yielded a pKi in assay [1] of 5.7.

The compound `Cc1ccc(NC(=N)N)nc1.Cl` came in with a pKi in assay [1] of 6.03.

What is called EC50 is the concentration giving half of the maximal effect. In assay [1], `Cl.N=C(N)Nc1ccc2c(n1)CCCC2` came in with a pKi of 6.78. For the same compound, the EC50 in assay [2] was 2.71 µM.

In assay [1], `CCNc1ccc(NC(=N)N)nc1.Cl` had a pKi of 4.12.

For `Cl.N=C(N)Nc1cccnc1`, the pKi in assay [1] is recorded as 3.79.

In assay [1], `Cl.N=C(N)Nc1ccc(Cl)nc1` returned a pKi of 5.18.

In assay [1], `Cc1ccc(NC(=N)N)cn1.Cl` had a pKi of 4.97.

The compound `Cl.N=C(N)Nc1cnc2c(c1)CCCC2` gave a pKi in assay [1] of 5.57.

The compound `CCNc1ccc(NC(=N)N)cn1.Cl` showed a pKi in assay [1] of 6.35.

For the compound `Cl.N=C(N)Nc1ccc([N+](=O)[O-])cn1`, the pKi in assay [1] is recorded as 5.

In assay [1], `Cl.N=C(N)Nc1ccc(N)cn1` gave a pKi of 5.

In the case of `Cl.c1ccc(NC2=NCCN2)nc1`, the negative logarithm of the Ki (pKi) in assay [1] stood at 6.44.

Compound `Cl.Clc1ccc(NC2=NCCN2)nc1` came in with a pKi in assay [1] of 6.25.

`Cc1ccc(NC2=NCCN2)nc1.Cl` had a pKi in assay [1] of 6.41.

In turn, `Cl.c1cc2c(nc1NC1=NCCN1)CCCC2` registered a pKi in assay [1] of 6.27. Moreover, the EC50 in assay [2] worked out at 3.57 µM.

In assay [1], `CCNc1ccc(NC2=NCCN2)nc1.Cl` displayed a pKi of 5.65.

Take `Cl.c1cncc(NC2=NCCN2)c1`: the pKi in assay [1] is 5.28.

As usually defined, the Emax is the size of the effect at its maximum, as opposed to the concentration needed. Take `Cl.c1nc2c(cc1NC1=NCCN1)CCCC2`: the Activity in the assay with Rattus norvegicus [3] was found to be 138%. The Emax in the assay on Rattus norvegicus [4] stood at 148%. The same compound came in with a pKi in assay [1] of 7.02. In addition, the EC50 in assay [2] was 4.23 µM.

In turn, `CCNc1ccc(NC2=NCCN2)cn1.Cl` showed an Activity in the assay on Rattus norvegicus [3] of 186%. In the assay with Rattus norvegicus [4], the Emax turned out to be 429%. The pKi in assay [1] is reported as 7.13. The EC50 in assay [2] was 6.71 µM.

`Cl.N=C(Nc1ccccc1)Nc1ccccn1` registered a pKi in assay [1] of 6.21.

In assay [1], `Cc1ccc(NC(=N)Nc2ccccc2)nc1.Cl` returned a pKi of 6.02.

`Cl.N=C(Nc1ccccc1)Nc1ccc2c(n1)CCCC2` came in with a pKi in assay [1] of 6.75.

In the case of `Cl.N=C(NCCO)Nc1ccccn1`, the pKi in assay [1] amounted to 5.38.

In the case of `Cc1ccc(NC(=N)NCCO)nc1.Cl`, the pKi in assay [1] is 5.21.

As for `Cl.N=C(NCCO)Nc1ccc2c(n1)CCCC2`, the pKi in assay [1] is 5.83.

The compound `Cl.N=C(NCc1ccco1)Nc1ccccn1` registered a pKi in assay [1] of 6.32.

In turn, `Cc1ccc(NC(=N)NCc2ccco2)nc1.Cl` yielded a negative-log Ki (pKi) in assay [1] of 6.28.

In assay [1], `Cl.N=C(NCc1ccco1)Nc1ccc2c(n1)CCCC2` yielded a pKi of 6.67. Moreover, the EC50 in assay [2] was found to be 37.01 µM.

`CCCNC(=N)Nc1ccc(Cl)cn1.Cl` registered a pKi in assay [1] of 5.71.

For the compound `CCCNC(=N)Nc1ccc(C)cn1.Cl`, the pKi in assay [1] is listed as 6.74.

As to `Cl.c1ccc(NC2=NCc3ccccc3N2)cc1`, the pKi in assay [1] is 4.4.

With `Cl.OCCNC1=NCc2ccccc2N1`, the pKi in assay [1] turned out to be 6.26. In addition, the EC50 in assay [2] is 60.34 µM.

Turning to `Cl.c1coc(CNC2=NCc3ccccc3N2)c1`, the negative logarithm of the Ki (pKi) in assay [1] was determined as 5.35.

For `CCCNC1=NCc2ccccc2N1.Cl`, in assay [1], the pKi is recorded as 4.33.

In assay [1], `Cl.OCCNC1=NCc2cccnc2N1` gave a negative logarithm of the Ki (pKi) of 4.49. This pKi and that of the compound before are within 0.2 log units of each other.

As to `Cl.c1coc(CNC2=NCc3cccnc3N2)c1`, the pKi in assay [1] is 4.5. This pKi and that of the compound before are within 0.2 log units of each other.

In assay [1], `Cl.c1cnc2c(c1)CN=C(NCc1ccc3c(c1)OCO3)N2` returned a pKi of 5.3.
